Assay results taken from the RNAGym collection of RNA variant scans (doi:10.1126/science.aae0568).
Variants at the floor of the assay were thinned out.

B1: tRNA (parent)
chain: GUUCCGUUGGCGUAAUGGUAACGCGUCUCCCUCCUAAGGAGAAGACUGCGGGUUCGAGUCCCGUACGGAACG

Variants of: B1
Assay: yeast fitness relative to wild type (ratio to wild type); higher = fitter; tRNA-Arg(CCU), competitive growth, 37 C, YPD
Summary of the method: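 Variants of the tRNA-Arg(CCU) gene, chemically synthesised with a 3% per-site mutation rate at 69 sites, were placed at the native genomic locus in Saccharomyces cerevisiae. The pooled strains were competed in YPD at 37°C for 24 hours in six parallel replicates. Gene amplicons from the start population and from each end population were read by 100-nucleotide paired-end sequencing. Darwinian fitness relative to wild type came from changes in genotype frequencies; genotypes needed ≥ 100 starting reads, and estimates < 0.5 were set to 0.5.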
With G9A G12A C29G A65U the yeast fitness was at most 0.5. For G9A G12A C30G U32C G50A, the yeast fitness was 0.554. G9A G12C showed a yeast fitness of 0.943. In the case of G9A G12C A14C G23A G50C, the yeast fitness is reported as 0.56. In the case of G9A G12C A14C G50C, the yeast fitness is reported as 0.594. With G9A G12C C22U the yeast fitness was 0.591. For G9A G12C C31A C33G A45G, the yeast fitness was 0.611. Variant G9A G12C C31A C33G A45G C66U G68C has a yeast fitness of at most 0.5. G9A G12C C31A C33G A45G G67U gave a yeast fitness of at most 0.5. With G9A G12C G17A C22G C30U C34G the yeast fitness was at most 0.5. In the case of G9A G12C G17A C22G C30U C34G U59G, the yeast fitness is reported as at most 0.5. With G9A G12C G17A C22G C30U C34G U59G A70U the yeast fitness was at most 0.5. G9A G12C U13A G25A C30G gave a yeast fitness of at most 0.5. G9A G12C U13A G25A C30G C66A showed a yeast fitness of at most 0.5. In the case of G9A G12C U13A G25A C30G C66U, the yeast fitness is reported as at most 0.5. In the case of G9A G12U A14U, the yeast fitness is reported as at most 0.5. For G9A G12U A14U C27G G39A G67A, the yeast fitness was at most 0.5. With G9A G12U A14U C31G A69U the yeast fitness was at most 0.5. With G9A G12U A14U C34A A65C the yeast fitness was at most 0.5. Variant G9A G12U A14U U32G U53A has a yeast fitness of at most 0.5. In the case of G9A G17C, the yeast fitness is reported as 0.668. In the case of G9A G17C A20U U54A C61U, the yeast fitness is reported as at most 0.5. G9A G17C C29G C49G gave a yeast fitness of at most 0.5. G9A G17C C49G gave a yeast fitness of at most 0.5. For G9A G17C G52A C55A, the yeast fitness was at most 0.5. For G9A G17C G56C, the yeast fitness was 0.589. Work on G9A G17U U35A G52A U59C C66A G67A yielded a yeast fitness of at most 0.5. G9A G18A C24U A57C showed a yeast fitness of at most 0.5. For G9A G18A C27U A42U, the yeast fitness was 0.652. G9A G18A G25C C30U showed a yeast fitness of at most 0.5. In the case of G9A G18C, the yeast fitness is reported as 0.643. Work on G9A G18C G39C A69U yielded a yeast fitness of at most 0.5. Work on G9A G23A yielded a yeast fitness of 0.825. Variant G9A G23A A36G has a yeast fitness of 0.652. G9A G23A C27A showed a yeast fitness of at most 0.5. In the case of G9A G23A C27A G67C, the yeast fitness is reported as at most 0.5. Variant G9A G23A C29U A43G G68U has a yeast fitness of at most 0.5. With G9A G23C G39C the yeast fitness was at most 0.5. In the case of G9A G23C U64A, the yeast fitness is reported as at most 0.5. G9A G23U A42C gave a yeast fitness of at most 0.5. For G9A G25A, the yeast fitness was 0.978. G9A G25A A40C C46U showed a yeast fitness of 0.727. Variant G9A G25A C49U has a yeast fitness of 0.773. For G9A G25A C61A, the yeast fitness was at most 0.5. G9A G25A U35G gave a yeast fitness of at most 0.5. For G9A G25C C30U, the yeast fitness was 0.679. G9A G25C C60G gave a yeast fitness of at most 0.5. Variant G9A G25C C62U has a yeast fitness of 0.712. With G9A G25C U26A C30U the yeast fitness was at most 0.5. Work on G9A G25C U26G C46G A70U yielded a yeast fitness of at most 0.5. For G9A G38A, the yeast fitness was 0.976. With G9A G38A A65U the yeast fitness was 0.565. With G9A G38C G41C U54A the yeast fitness was at most 0.5. For G9A G39A, the yeast fitness was 0.999. Variant G9A G39A A45G G50A A69U has a yeast fitness of 0.548. In the case of G9A G39A G63C, the yeast fitness is reported as 0.556. With G9A G39C A43C A57C the yeast fitness was at most 0.5. G9A G39C C62G U64C gave a yeast fitness of 0.568. Work on G9A G39C C66U yielded a yeast fitness of 0.606. G9A G41A A69C gave a yeast fitness of 0.558. In the case of G9A G41C, the yeast fitness is reported as 0.899. Work on G9A G44A yielded a yeast fitness of 0.983. Variant G9A G44A C55A A57U has a yeast fitness of at most 0.5. Work on G9A G44C G58A yielded a yeast fitness of 0.766. Variant G9A G48A has a yeast fitness of 0.955. In the case of G9A G48A A69C, the yeast fitness is reported as 0.87. In the case of G9A G48A A69U, the yeast fitness is reported as 1.07. With G9A G48A A70U the yeast fitness was 1.25. With G9A G48A G63A A69U the yeast fitness was 0.764. G9A G48C gave a yeast fitness of 0.985. With G9A G48C A70C the yeast fitness was 1.08. Variant G9A G48C G52A has a yeast fitness of at most 0.5. G9A G48C G68C showed a yeast fitness of 0.603. Work on G9A G48C U53G yielded a yeast fitness of at most 0.5. In the case of G9A G50A, the yeast fitness is reported as 1. Work on G9A G50C A69U yielded a yeast fitness of 0.752. G9A G50C C62G C66U gave a yeast fitness of 0.687. G9A G51A showed a yeast fitness of 0.919. Variant G9A G51A A57G has a yeast fitness of at most 0.5. With G9A G52A G56U the yeast fitness was at most 0.5. In the case of G9A G52C, the yeast fitness is reported as 0.641. In the case of G9A G56A G67A, the yeast fitness is reported as 0.632. For G9A G56C, the yeast fitness was 0.563. For G9A G56C C61U, the yeast fitness was 0.603.
